Reference: ChEMBL document CHEMBL1124737, “Synthesis and alpha 2-adrenoceptor effects of substituted catecholimidazoline and catecholimidazole analogues in human platelets” (J Med Chem, 1990)
One block for each compound: values may come before it.

Columns and labels:
[1] = molecular target: Serotonin (5-HT) receptor; test: Inhibition of U-46,619 + phentolamine by the compound in response of SEC; format: functional, Homo sapiens
Procedure, shortened: (§1)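 Phentolamine 1 μM added 1 min before the test drug and 2 min before the inducer (AA or U46619, at minimum maximally effective concentration). Aspirin 1 mM in U46619 runs. Secretion read as radioactivity release. IC50 from percent inhibition vs log concentration; 3–5 preparations.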

[2] = molecular target: Serotonin (5-HT) receptor; test: Inhibition of Arachidonic acid by the compound in response of SEC; format: functional, Homo sapiens
Procedure, shortened: (§2)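 Inducer at the minimum concentration giving maximal aggregation; inhibitor added 1 min before it. Dense-granule secretion measured as release of radioactivity. U46619 runs include 1 mM aspirin. IC50 from percent inhibition vs log concentration; 3–5 preparations.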

[3] = molecular target: Serotonin (5-HT) receptor; test: Inhibition of U-46,619 by the compound in response of SEC; format: functional, Homo sapiens; procedure, shortened: as §2
Homo sapiens [4] = species on record: Homo sapiens; test: Inhibition of U-46,619 + phentolamine by the compound in response of AGG; format: functional, organism-based
Procedure, shortened: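 Human citrated platelet-rich plasma was incubated with 1 mM aspirin. Phentolamine (1 μM) was added 1 min before the drug and 2 min before U46619, used at the minimal maximally-aggregating concentration. Turbidometric aggregation was followed, and IC50 was based on the maximal transmittance change at 4 min, from percent inhibition versus log concentration plots. Data are from 3–5 preparations.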

Homo sapiens [5] = species on record: Homo sapiens; test: Inhibition of ADP by the compound in response of AGG; format: functional, organism-based
Procedure, shortened: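 The drug was added 1 min before ADP, used at the minimum concentration giving maximal aggregation, in citrated human platelet-rich plasma from medication-free donors. Born turbidometric aggregometry was used. IC50 came from the maximal change in light transmittance after 6 min, using percent inhibition versus log concentration plots. Data are from 3–5 preparations.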

Homo sapiens [6] = species on record: Homo sapiens; test: Inhibition of Arachidonic acid by the compound in response of AGG; format: functional, organism-based
Procedure, shortened: (§3)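 Human platelet-rich plasma from medication-free volunteers, citrate anticoagulated (9:1). Inducer at the minimum concentration giving maximal aggregation. Inhibitor added 1 min before inducer. Turbidometric (Born) aggregation read as the maximal change in light-transmittance amplitude after 4 min. U46619 runs include 1 mM aspirin. IC50 taken from percent inhibition vs log concentration plots; 3–5 preparations.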

Homo sapiens [7] = species on record: Homo sapiens; test: Stimulatory activity against serotonin secretion (SEC).; format: functional, organism-based
Homo sapiens [8] = species on record: Homo sapiens; test: Inhibition of U-46,619 by the compound in response of AGG; format: functional, organism-based; procedure, shortened: as §3
[9] = molecular target: Serotonin (5-HT) receptor; test: Inhibition of AA+phentolamine by the compound in response of SEC; format: functional, Homo sapiens; procedure, shortened: as §1
Homo sapiens [10] = species on record: Homo sapiens; test: Inhibition of AA+phentolamine by the compound in response of AGG; format: functional, organism-based
Procedure, shortened: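 Citrated platelet-rich plasma from medication-free human volunteers was read by Born turbidometric aggregometry. Phentolamine (1 μM) was added 1 min before the drug and 2 min before arachidonic acid, used at the minimum concentration giving maximal aggregation. IC50 was taken from the maximal change in light transmittance after 4 min, read from percent inhibition versus log concentration plots. Data are from 3–5 preparations.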

[11] = molecular target: Serotonin (5-HT) receptor; test: Inhibition of ADP by the compound in response of SEC; format: functional, Homo sapiens; procedure, shortened: as §2
Homo sapiens [12] = species on record: Homo sapiens; test: Log concentration that produces maximum response against epinephrine-induced platelet aggregation; format: functional, organism-based
Homo sapiens [13] = species on record: Homo sapiens; test: Inhibitory concentration of compound against primary aggregation of induced by R-8; format: functional, organism-based
Homo sapiens [14] = species on record: Homo sapiens; test: Inhibition potency against primary wave responses to epinephrine; format: functional, organism-based; conditions: read-out: pA2 (converted)
Homo sapiens [15] = species on record: Homo sapiens; test: Effective concentration for primary wave aggregation was determined; format: functional, organism-based
Procedure, shortened: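 Citrated (9:1) platelet-rich plasma from medication-free human donors. Compound given alone to platelets preincubated 1 min with 1 mM aspirin. Born turbidometric aggregation, maximal change in light transmittance amplitude. EC50 taken from individual plots of percent response versus log concentration. Values in parentheses give number of experiments.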

Homo sapiens [16] = species on record: Homo sapiens; test: Effective concentration for secondary wave aggregation was determined; format: functional, organism-based
Homo sapiens [17] = species on record: Homo sapiens; test: Log concentration that produces maximum response against epinephrine-induced platelet aggregation (primary wave AGG); format: functional, organism-based

SMILES: Cl.Oc1ccc(Cc2ncc[nH]2)cc1O
- Log IC50 [1]: -3.09
- Log IC50 [2]: -3.18
- Log IC50 [3]: -2.81
- IC50 (Homo sapiens [4]): 741 µM
- IC50 (Homo sapiens [5]): 263 µM
- IC50 (Homo sapiens [6]): 661 µM
- IC50 (Homo sapiens [7]): 36.3 µM
- IC50 (Homo sapiens [8]): 1620 µM
- Log IC50 [9]: -3.79
- IC50 (Homo sapiens [10]): 145 µM
- Log IC50 [11]: -3.46

SMILES: Oc1ccc(C[C@H]2CNC=N2)cc1O
- Kb (Homo sapiens [14]): 3.24 µM

Second part, the compound after the results:

- EC50 (Homo sapiens [12]): 38.9 µM
SMILES: Oc1ccc(C(O)c2ncc[nH]2)cc1O (configuration not stated)

- IC50 (Homo sapiens [13]): 1.1 µM
SMILES: COC(=O)[C@@H]1[C@H]2C[C@H]3c4[nH]c5ccccc5c4CCN3C[C@@H]2CC[C@@H]1O [YOHIMBINE]

- EC50 (Homo sapiens [15]): 5.03 µM
- EC50 (Homo sapiens [16]): 4.89 µM
- EC50 (Homo sapiens [17]): 5.13 µM
SMILES: Oc1ccc(C[C@@H]2CNC=N2)cc1O
